Measurements pooled from the literature.
Protocols differ between the studies behind these lines. In brackets after ≈: the same amount, converted by molar mass.
Method: broth dilution

Compound | organism | assay | system | conditions | quantity | value
Oc1cc(O)c2c(c1)O[C@H](c1cc(O)c(O)c(O)c1)[C@@H](O)C2 | Streptococcus sobrinus | microbial killing | – | – | MBC | 400 µg/mL (≈ 1310 µM)
O=C(Nc1ccc2cccnc2c1)c1ccc(COC(Cn2ccnc2)c2ccc(Cl)cc2Cl)cc1 (centres unmarked) | Lodderomyces parapsilosis | microbial growth | – | – | MIC80 | 2 µg/mL (≈ 3.87 µM)
O=C1O[C@H]2[C@@H]3OC(=O)c4cc(O)c(O)c(O)c4-c4c(O)c(O)c5oc(=O)c6c(c(O)c(O)c7oc(=O)c4c5c76)-c4c(cc(O)c(O)c4O)C(=O)OC[C@H]3OC(O)[C@@H]2OC(=O)c2cc(O)c(O)c(O)c2-c2c1cc(O)c(O)c2O (mixture of isomers) | Streptococcus sobrinus | microbial growth | – | 24 h | MIC | 100 µg/mL
O=C(Nc1cccc(Cl)c1)c1ccc(COC(Cn2ccnc2)c2ccc(Cl)cc2Cl)cc1 (centres unmarked) | Lodderomyces parapsilosis | microbial growth | – | – | MIC80 | 0.06 µg/mL (≈ 0.12 µM)
C[C@@H]1O[C@@H](OC[C@H]2O[C@@H](Oc3c(-c4ccc(O)c(O)c4)oc4cc(O)cc(O)c4c3=O)[C@H](O)[C@@H](O)[C@@H]2O)[C@H](O)[C@H](O)[C@H]1O | Streptococcus sobrinus | microbial growth | – | 24 h | MIC | 200 µg/mL (≈ 328 µM)
O=C(Nc1ccc(C(F)(F)F)cc1)c1ccc(COC(Cn2ccnc2)c2ccc(Cl)cc2Cl)cc1 (centres unmarked) | Lodderomyces parapsilosis | microbial growth | – | – | MIC80 | 0.06 µg/mL (≈ 0.112 µM)
C/C(=N\C(=O)/N=C(\C)c1c(O)c2ccccc2oc1=O)c1c(O)c2ccccc2oc1=O | Aspergillus niger | microbial growth | – | 48 h | MIC | 125 µg/mL (≈ 289 µM)
O=C(O[C@@H]1O[C@@H]2COC(=O)c3cc(O)c(O)c(O)c3-c3c(cc(O)c(O)c3O)C(=O)O[C@H]([C@H]1O)[C@@H]2O)c1cc(O)c(O)c(O)c1 | Streptococcus sobrinus | microbial growth | – | 24 h | MIC | 200 µg/mL (≈ 315 µM)
Cc1ccc(C(C)C)c(OC2=C(Cl)C(=O)c3ccccc3C2=O)c1 | Aspergillus niger | microbial growth | – | – | MIC | 10 µg/mL (≈ 29.3 µM)
C[C@@H]1O[C@@H]1P(=O)(O)O | Neisseria gonorrhoeae | microbial growth | ATCC49226 | – | MIC | 31.2 µg/mL
O=C1OC[C@H]2OC(O)[C@H](O)[C@@H](O)[C@@H]2OC(=O)c2cc(O)c(O)c(O)c2-c2c(O)c(O)c3oc(=O)c4c(c(O)c(O)c5oc(=O)c2c3c54)-c2c1cc(O)c(O)c2O (mixture of isomers) | Streptococcus sobrinus | microbial killing | – | – | MBC | 200 µg/mL
Cc1ccc(NC(=O)c2ccc(COC(Cn3ccnc3)c3ccc(Cl)cc3Cl)cc2)cc1 (centres unmarked) | Lodderomyces parapsilosis | microbial growth | – | – | MIC80 | 0.06 µg/mL (≈ 0.125 µM)
C/C(=N\CCNCC/N=C(\C)c1c(O)c2ccccc2oc1=O)c1c(O)c2ccccc2oc1=O | Aspergillus niger | microbial growth | – | 48 h | MIC | 62.5 µg/mL (≈ 131 µM)
OC(Cn1cncn1)(Cn1cncn1)c1ccc(F)cc1F | Aspergillus niger | microbial growth | – | – | MIC | 10 µg/mL (≈ 32.7 µM)
C/C(=N\NC(=O)/N=C(\C)c1c(O)c2ccccc2oc1=O)c1c(O)c2ccccc2oc1=O | Aspergillus niger | microbial growth | – | 48 h | MIC | 125 µg/mL (≈ 279 µM)
O=C(Nc1ccc2[nH]ccc2c1)c1ccc(COC(Cn2ccnc2)c2ccc(Cl)cc2Cl)cc1 (centres unmarked) | Lodderomyces parapsilosis | microbial growth | – | – | MIC80 | 32 µg/mL (≈ 63.3 µM)
C/C(=N\CCNCCNCC/N=C(\C)c1c(O)c2ccccc2oc1=O)c1c(O)c2ccccc2oc1=O | Aspergillus niger | microbial growth | – | 48 h | MIC | 31.2 µg/mL (≈ 60.3 µM)
O=C(Nc1ccc2ccccc2c1)c1ccc(COC(Cn2ccnc2)c2ccc(Cl)cc2Cl)cc1 (centres unmarked) | Lodderomyces parapsilosis | microbial growth | – | – | MIC80 | 32 µg/mL (≈ 62 µM)
O=c1oc2c(O)c(O)cc3c(=O)oc4c(O)c(O)cc1c4c23 | Streptococcus sobrinus | microbial growth | – | 24 h | MIC | 100 µg/mL (≈ 331 µM)
CC(=O)N1CCN(c2ccc(OCC3COC(Cn4ccnc4)(c4ccc(Cl)cc4Cl)O3)cc2)CC1 (centres unmarked) | Aspergillus niger | microbial growth | – | 48 h | MIC | 7.8 µg/mL (≈ 14.7 µM)
